Assay results published in ChEMBL document CHEMBL2417516, “Metallo-β-lactamase inhibitory activity of 3-alkyloxy and 3-amino phthalic acid derivatives and their combination effect with carbapenem” (Bioorg Med Chem, 2013).
Values after ≈ are worked out from the molar mass of the structure shown. Active and inactive are the calls of the source. The calls are words filed in the database; no cut-off is given here.

Tests used:
[1] = target: Metallo beta-lactamase (Pseudomonas aeruginosa, UniProt Q6TUJ4); assay: Inhibition of carbapenems-resistant Pseudomonas aeruginosa MSC15369 metallo-beta-lactamase IMP1 expressed in Escherichia coli DH5[alpha] using nitrocefin as substrate after 20 mins by spectrophotometry
Method in brief: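 IMP-1 was expressed in E. coli DH5 with 0.5 mM IPTG induction for 3 h at room temperature, and the soluble enzyme was purified from cell extracts on Ni-NTA. Inhibitors were incubated with 1.0 nM IMP-1 for 20 min at room temperature, and IC50 values were determined.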

[2] = test system: Pseudomonas aeruginosa; assay: Antibacterial activity against mexAB-deleted Pseudomonas aeruginosa KG5002/pMS363 at 50 ug/ml by microbroth dilution method in presence of biapenem; type: functional, organism-based
[3] = test system: Pseudomonas aeruginosa; assay: Antibacterial activity against Pseudomonas aeruginosa PAO1 pMS363 at 50 ug/ml by microbroth dilution method in presence of biapenem; type: functional, organism-based
[4] = test system: Pseudomonas aeruginosa; assay: Antibacterial activity against Pseudomonas aeruginosa PAO1 pMS363 by microbroth dilution method; type: functional
Method in brief: (§1)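 MIC determined by broth microdilution following CLSI guidance, with Mueller–Hinton II broth as the test medium.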

[5] = test system: Pseudomonas aeruginosa; assay: Antibacterial activity against mexAB-deleted Pseudomonas aeruginosa KG5002/pMS363 by microbroth dilution method; type: functional; method in brief: as §1
[6] = test system: Pseudomonas aeruginosa; assay: Antibacterial activity against Pseudomonas aeruginosa clinical isolates producing IMP-1 by microbroth dilution method in presence of ceftazidime; type: functional, organism-based
Method in brief: (§2)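 Minimum inhibitory concentrations were determined by broth microdilution following CLSI guidance, with Mueller–Hinton II broth as the test medium.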

[7] = test system: Pseudomonas aeruginosa; assay: Antibacterial activity against Pseudomonas aeruginosa clinical isolates producing IMP-1 by microbroth dilution method in presence of biapenem; type: functional, organism-based; method in brief: as §2
[8] = test system: Pseudomonas aeruginosa; assay: Antibacterial activity against Pseudomonas aeruginosa clinical isolates producing IMP-1 by microbroth dilution method in presence of meropenem; type: functional, organism-based; method in brief: as §2

Sequence of Metallo beta-lactamase (Q6TUJ4 whole entry): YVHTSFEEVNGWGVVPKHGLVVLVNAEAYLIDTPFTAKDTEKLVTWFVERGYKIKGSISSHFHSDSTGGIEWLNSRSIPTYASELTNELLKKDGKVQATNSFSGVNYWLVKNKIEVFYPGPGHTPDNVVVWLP

Row | Compound | IC50 [1] | Activity [2] | Activity [3] | also measured
1 | O=C(O)c1cccc(N2CCCC(O)C2)c1C(=O)O (stereo not given) | 2.7 µM | Active | Active | 
2 | O=C(O)c1cccc(O)c1C(=O)O | > 300 µM |  |  | 
3 | Nc1cccc(C(=O)O)c1C(=O)O | 300 µM |  |  | 
4 | CN(C)c1cccc(C(=O)O)c1C(=O)O | 94.5 µM | Active | Active | 
5 | O=C(O)c1cccc(N2CCCC2)c1C(=O)O | 2.8 µM | Active | Active | 
6 | COC1CCN(c2cccc(C(=O)O)c2C(=O)O)CC1 | 3.7 µM | Active | Active | 
7 | CCCCNc1cccc(C(=O)O)c1C(=O)O | 13.1 µM |  |  | 
8 | O=C(O)c1cccc(OCCO)c1C(=O)O | 47.8 µM | Active | Active | 
9 | O=C(O)c1cccc(N2CCC(O)(c3ccccc3)CC2)c1C(=O)O | 2.3 µM | Active | Active | 
10 | O=C(O)c1cccc(N2CCCCC2)c1C(=O)O | 10.8 µM | Active | Active | 
11 | O=C(O)c1cccc(OCc2ccccc2)c1C(=O)O | 7.4 µM |  |  | 
12 | O=C(O)c1cccc(-c2ccc(O)cc2)c1C(=O)O | 1.55 µM |  |  | 
13 | C[C@@H](O)[C@H]1C(=O)N2C(C(=O)[O-])=C(SC3Cn4cnc[n+]4C3)[C@H](C)[C@H]12 (stereo not given in full) [BIAPENEM] |  |  |  | MIC [4]: 64 µg/mL (≈ 183 µM); MIC [5]: 64 µg/mL (≈ 183 µM)
14 | O=C(O)c1cccc(N2CCC(CCO)CC2)c1C(=O)O | 25.6 µM | Active | Active | 
15 | O=C(O)c1cccc(OCCCc2ccccc2)c1C(=O)O | 1.7 µM | Active | inactive | 
16 | COc1cccc(C(=O)O)c1C(=O)O | 142 µM |  |  | 
17 | O=C(O)c1cccc(N2CCCC(CO)C2)c1C(=O)O (stereo not given) | 2.1 µM | Active | Active | 
18 | O=C(O)c1cccc(OCCCC2CCCCC2)c1C(=O)O | 2 µM |  | inactive | 
19 | O=C(O)c1cccc(OCCCO)c1C(=O)O | 21.4 µM | Active | Active | 
20 | O=C(O)c1cccc(N2CCC(CO)CC2)c1C(=O)O | 2.6 µM | Active | Active | 
21 | O=C(O)CCCCOc1cccc(C(=O)O)c1C(=O)O | 18.8 µM |  | Active | 
22 | O=C(O)c1cccc(N2CCC(O)CC2)c1C(=O)O | 2.7 µM | Active | Active | Activity [6]: Dose-dependent effect; Activity [7]: Dose-dependent effect; Activity [8]: Dose-dependent effect
23 | CCCCOc1cccc(C(=O)O)c1C(=O)O | 5.1 µM |  |  | 
